Measured values published in ChEMBL document CHEMBL1129480, “Design and synthesis of 1-aminocycloalkane-1-carboxylic acid-substituted deltorphin analogues: unique delta and mu opioid activity in modified peptides” (J Med Chem, 1996).
pIC50, pKi: −log10 of the molar value. Square brackets hold non-standard residues; d marks the D form. Peptide text beside a SMILES is read from it. Ac6c = NC1(C(=O)O)CCCCC1; Ac5c = NC1(C(=O)O)CCCC1; Ac3c = NC1(C(=O)O)CC1

Legend:
Mu-type opioid receptor [1] = biological target: Mu-type opioid receptor (Rattus norvegicus, UniProt P33535); assay: Displacement of [3H]DAGO (1.28 nM) from Opioid receptor mu 1
Procedure, shortened: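 Rat brain synaptosomal membranes, preincubated, in 50 mM HEPES pH 7.5, 5 mM MgCl2, glycerol, protease inhibitors with [3H]DAGO for 120 min at 22-23 °C. Baseline set with 2 µM unlabeled peptide. Filtration, washes with ice-cold buffer containing 0.01% BSA or lactalbumin. Duplicates over 6-14 concentrations spanning 1000-fold, or triplicates with 25-35 concentrations fitted to one- or two-site models. Ki from IC50 by Cheng-Prusoff.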

Mu-type opioid receptor [2] = biological target: Mu-type opioid receptor (Cavia porcellus, UniProt P97266); assay: Compound was evaluated for its inhibitory activity towards Opioid receptor mu 1 of guinea pig ileum (GPI); type: tissue-based
Procedure, shortened: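 Guinea pig ileum segment (2-3 cm) in 20 mL organ bath with 70 µM hexamethonium bromide and 0.125 µM mepyramine maleate, 95% O2/5% CO2, 36 °C. Transmural stimulation, 0.5 ms square pulses at 0.1 Hz, 1.5× maximal-twitch voltage (~30 V). Dose-response curves against reference agonists (dermorphin or morphine). IC50 as mean ± SE of four independent experiments.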

[3] = biological target: Delta-type opioid receptor (Mus musculus, UniProt P32300); assay: Inhibitory activity against Opioid receptor delta 1 of mouse vas deferens (MVD); type: tissue-based
[4] = biological target: Delta-type opioid receptor (Rattus norvegicus, UniProt P33533); assay: Displacement of [3H]DPDPE (0.63 nM) from Opioid receptor delta 1
Procedure, shortened: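 Rat brain synaptosomal membranes, preincubated, incubated with [3H]DPDPE in 50 mM HEPES pH 7.5, 5 mM MgCl2, glycerol, protease inhibitors, 120 min at 22-23 °C. Nonspecific baseline from 2 µM unlabeled peptide. Filtered, washed with ice-cold buffer plus 0.01% BSA or lactalbumin. Duplicates, 6-14 concentrations over 1000-fold, or triplicates with 25-35 concentrations for one/two-site fits. Ki via Cheng-Prusoff.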

Sequence of Mu-type opioid receptor (Rattus norvegicus, UniProt P33535) (P33535 whole entry): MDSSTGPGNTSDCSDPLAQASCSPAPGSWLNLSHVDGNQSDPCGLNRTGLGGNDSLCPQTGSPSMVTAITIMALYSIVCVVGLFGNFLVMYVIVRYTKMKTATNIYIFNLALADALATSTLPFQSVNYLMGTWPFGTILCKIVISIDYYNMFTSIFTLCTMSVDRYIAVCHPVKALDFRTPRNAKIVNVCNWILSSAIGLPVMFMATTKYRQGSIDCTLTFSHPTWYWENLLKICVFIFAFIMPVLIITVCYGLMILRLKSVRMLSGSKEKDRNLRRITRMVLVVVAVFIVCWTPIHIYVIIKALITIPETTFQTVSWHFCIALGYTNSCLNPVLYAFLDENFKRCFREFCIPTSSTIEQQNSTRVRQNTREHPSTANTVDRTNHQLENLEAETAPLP
Sequence of Delta-type opioid receptor (Mus musculus, UniProt P32300) (P32300 whole entry): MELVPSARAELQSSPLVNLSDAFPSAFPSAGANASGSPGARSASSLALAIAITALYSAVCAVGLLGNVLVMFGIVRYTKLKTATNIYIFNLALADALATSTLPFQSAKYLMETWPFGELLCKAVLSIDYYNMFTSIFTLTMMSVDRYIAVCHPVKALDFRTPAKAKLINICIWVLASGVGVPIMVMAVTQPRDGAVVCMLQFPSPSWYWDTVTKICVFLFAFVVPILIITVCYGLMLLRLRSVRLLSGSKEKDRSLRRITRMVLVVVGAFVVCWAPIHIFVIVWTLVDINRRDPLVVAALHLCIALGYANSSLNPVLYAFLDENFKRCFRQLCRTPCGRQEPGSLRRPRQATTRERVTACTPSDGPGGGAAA
Sequence of Delta-type opioid receptor (Rattus norvegicus, UniProt P33533) (P33533 whole entry): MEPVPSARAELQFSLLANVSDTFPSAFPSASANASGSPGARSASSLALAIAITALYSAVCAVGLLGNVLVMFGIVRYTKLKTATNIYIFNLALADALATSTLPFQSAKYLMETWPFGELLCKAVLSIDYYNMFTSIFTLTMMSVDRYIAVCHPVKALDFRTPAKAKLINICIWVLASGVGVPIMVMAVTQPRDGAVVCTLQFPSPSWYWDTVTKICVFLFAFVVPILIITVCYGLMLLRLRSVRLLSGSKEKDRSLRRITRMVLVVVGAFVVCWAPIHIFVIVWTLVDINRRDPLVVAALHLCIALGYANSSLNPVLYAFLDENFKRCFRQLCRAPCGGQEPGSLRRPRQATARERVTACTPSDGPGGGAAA
Sequence of Mu-type opioid receptor (Cavia porcellus, UniProt P97266) (P97266 whole entry): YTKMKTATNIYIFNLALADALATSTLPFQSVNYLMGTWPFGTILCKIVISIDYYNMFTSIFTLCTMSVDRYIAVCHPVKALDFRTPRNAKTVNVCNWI

Compound	pKi (Mu-type opioid receptor [1])	pIC50 (Mu-type opioid receptor [2])	pIC50 [3]	pKi [4]
CC(C)[C@H](NC(=O)[C@@H](NC(=O)C1(NC(=O)[C@H](Cc2ccccc2)NC(=O)[C@H](C)NC(=O)[C@@H](N)Cc2ccc(O)cc2)CCCCC1)C(C)C)C(=O)NCC(N)=O (H-YAF[Ac6c]VVG-NH2)	8.61	6.25	9.28	10.35
CC(C)[C@H](NC(=O)[C@H](CC(=O)O)NC(=O)C1(NC(=O)[C@@H](N)Cc2ccc(O)cc2)CCCCC1)C(=O)N[C@H](C(=O)NCC(N)=O)C(C)C (H-Y[Ac6c]DVVG-NH2)	3.36	–	–	5.28
CC(C)[C@H](NC(=O)[C@H](CC(=O)O)NC(=O)C1(NC(=O)[C@H](C)NC(=O)[C@@H](N)Cc2ccc(O)cc2)CCCCC1)C(=O)N[C@H](C(=O)NCC(N)=O)C(C)C (H-YA[Ac6c]DVVG-NH2)	5.26	< 5.00	6.27	8.48
CC(C)[C@H](NC(=O)[C@H](CC(=O)O)NC(=O)C1(NC(=O)[C@H](C)NC(=O)[C@@H](N)Cc2ccc(O)cc2)CCCC1)C(=O)N[C@H](C(=O)NCC(N)=O)C(C)C (H-YA[Ac5c]DVVG-NH2)	5.17	< 5.00	5.79	7.81
CC(C)[C@H](NC(=O)[C@H](CC(=O)O)NC(=O)[C@H](Cc1ccccc1)NC(=O)C1(NC(=O)[C@@H](N)Cc2ccc(O)cc2)CCCCC1)C(=O)N[C@H](C(=O)NCC(N)=O)C(C)C (H-Y[Ac6c]FDVVG-NH2)	5.51	–	–	8.61
CC(C)[C@H](NC(=O)[C@@H](NC(=O)C1(NC(=O)[C@H](Cc2ccccc2)NC(=O)[C@H](C)NC(=O)[C@@H](N)Cc2ccc(O)cc2)CCCC1)C(C)C)C(=O)NCC(N)=O (H-YAF[Ac5c]VVG-NH2)	9.24	6.85	9.72	10.27
CC(C)[C@H](NC(=O)[C@H](CC(=O)O)NC(=O)[C@H](Cc1ccccc1)NC(=O)[C@@H](C)NC(=O)[C@@H](N)Cc1ccc(O)cc1)C(=O)N[C@H](C(=O)NCC(N)=O)C(C)C [DELTORPHIN C]	6.83	6.47	–	9.82
CC(C)[C@H](NC(=O)[C@H](CC(=O)O)NC(=O)C1(NC(=O)[C@H](C)NC(=O)[C@@H](N)Cc2ccc(O)cc2)CC1)C(=O)N[C@H](C(=O)NCC(N)=O)C(C)C (H-YA[Ac3c]DVVG-NH2)	4.99	< 5.00	6.34	7.72
CC(C)[C@H](NC(=O)[C@@H](NC(=O)C1(NC(=O)[C@H](Cc2ccccc2)NC(=O)[C@H](C)NC(=O)[C@@H](N)Cc2ccc(O)cc2)CC1)C(C)C)C(=O)NCC(N)=O (H-YAF[Ac3c]VVG-NH2)	9.57	7.82	9.37	10.27
CC(C)[C@H](NC(=O)[C@H](CC(=O)O)NC(=O)C1(NC(=O)C2(NC(=O)[C@@H](N)Cc3ccc(O)cc3)CCCCC2)CCCCC1)C(=O)N[C@H](C(=O)NCC(N)=O)C(C)C (H-Y[Ac6c][Ac6c]DVVG-NH2)	4.83	–	–	7.06
